What was measured:
[1] = Half life in human hepatocytes at 5 uM by LCMS/MS analysis; type: ADME, cell-based, Hepatocyte
How it was run: (§1)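 Incubation in human hepatocytes. […] Values are means of at least three experiments.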

Histone deacetylase 2 = Histone deacetylase 2 (Homo sapiens, UniProt Q92769); experiment: Inhibition of HDAC2 (unknown origin) using fluorogenic tetrapeptide RHKK(Ac) substrate by fluorescence assay
Histone deacetylase 11 = biological target: T1, Histone deacetylase 11 (Homo sapiens, UniProt Q96DB2); experiment: Inhibition of HDAC11 (unknown origin) using fluorogenic tetrapeptide RHKK(Ac) substrate by fluorescence assay
T1 sequence (Q96DB2 whole entry): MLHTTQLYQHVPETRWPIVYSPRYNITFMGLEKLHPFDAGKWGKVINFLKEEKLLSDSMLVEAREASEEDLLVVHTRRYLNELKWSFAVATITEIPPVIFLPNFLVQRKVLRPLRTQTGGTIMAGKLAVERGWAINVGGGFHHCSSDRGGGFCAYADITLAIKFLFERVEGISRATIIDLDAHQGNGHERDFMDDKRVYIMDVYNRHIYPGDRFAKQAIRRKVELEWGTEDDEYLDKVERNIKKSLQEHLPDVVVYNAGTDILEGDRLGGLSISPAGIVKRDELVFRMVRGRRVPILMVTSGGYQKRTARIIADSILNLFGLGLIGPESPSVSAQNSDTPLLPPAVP

Histone deacetylase 8 = biological target: T2, Histone deacetylase 8 (Homo sapiens, UniProt Q9BY41); experiment: Inhibition of HDAC8 (unknown origin) using fluorogenic tetrapeptide RHK(Ac)K(Ac) substrate by fluorescence assay
T2 sequence (Q9BY41 whole entry): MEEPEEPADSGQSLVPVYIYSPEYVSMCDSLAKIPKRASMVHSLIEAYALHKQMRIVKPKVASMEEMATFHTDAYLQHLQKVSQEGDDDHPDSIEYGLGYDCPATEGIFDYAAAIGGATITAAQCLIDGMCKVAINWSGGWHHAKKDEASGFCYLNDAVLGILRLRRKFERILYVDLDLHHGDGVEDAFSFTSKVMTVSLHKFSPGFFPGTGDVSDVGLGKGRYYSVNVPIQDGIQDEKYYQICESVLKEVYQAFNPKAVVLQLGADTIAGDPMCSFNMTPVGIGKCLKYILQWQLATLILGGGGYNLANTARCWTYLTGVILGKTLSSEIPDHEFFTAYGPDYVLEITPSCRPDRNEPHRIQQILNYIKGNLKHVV

[2] = Antitumor activity against human HCT116 cells xenografted in athymic nude mouse assessed as tumor volume inhibition at 100 mg/kg, po qd for 5 days a week for 3 weeks; type: functional; conditions: HCT-116
How it was run: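 Female athymic nude mice, 5–6 weeks old, were inoculated sc in the right flank with 5 × 10⁶ exponentially growing tumor cells per 100 μL. Oral dosing once daily began 3 days after tumor injection, in Solutol HS15 diluted 1/20 in water. Tumor volume inhibition was calculated as TVI% = 100 − [(mean TV treated/mean TV control) × 100].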

Mus musculus = experiment: Toxicity in human HCT116 cells xenografted athymic nude mouse assessed as body weight loss at 100 mg/kg, po qd for 5 days a week for 3 weeks; type: organism-based, HCT-116; design: dose 100 mg/kg, route oral; conditions: in vivo
How it was run: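 Nude mice (female, athymic, 5–6 weeks) carried sc right-flank xenografts of 5 × 10⁶ cells per 100 μL. Oral treatment once daily started 3 days after inoculation.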

[3] = Intrinsic clearance in human hepatocytes assessed per million cells at 5 uM by LCMS/MS analysis; type: ADME, cell-based, Hepatocyte; conditions: read-out: CLH; how it was run: as §1
[4] = biological target: T3, Cholecystokinin receptor type A (Homo sapiens) (UniProt P32238); experiment: Inhibition of human CCK1 at 10 uM by radioligand displacement assay
T3 sequence (whole entry): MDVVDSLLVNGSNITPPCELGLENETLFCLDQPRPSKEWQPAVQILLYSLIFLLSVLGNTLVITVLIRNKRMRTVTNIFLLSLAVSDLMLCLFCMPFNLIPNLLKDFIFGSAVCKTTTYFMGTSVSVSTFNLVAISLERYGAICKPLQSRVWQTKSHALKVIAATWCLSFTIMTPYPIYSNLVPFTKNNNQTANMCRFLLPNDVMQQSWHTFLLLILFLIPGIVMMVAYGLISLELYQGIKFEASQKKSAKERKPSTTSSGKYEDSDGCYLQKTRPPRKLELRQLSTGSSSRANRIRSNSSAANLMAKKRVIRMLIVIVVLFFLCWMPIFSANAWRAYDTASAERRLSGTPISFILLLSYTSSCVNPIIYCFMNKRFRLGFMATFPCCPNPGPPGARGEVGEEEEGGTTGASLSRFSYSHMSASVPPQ
How it was run: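 Tested at 10⁻⁵ M within a 40-target panel of receptors, ion channels and enzymes. Read-out was percent displacement of a radiolabeled reference ligand.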

[5] = biological target: T4, Polyamine deacetylase HDAC10 (Homo sapiens, UniProt Q969S8); experiment: Inhibition of HDAC10 (unknown origin) using fluorogenic tetrapeptide RHKK(Ac) substrate by fluorescence assay
T4 sequence (Q969S8 whole entry): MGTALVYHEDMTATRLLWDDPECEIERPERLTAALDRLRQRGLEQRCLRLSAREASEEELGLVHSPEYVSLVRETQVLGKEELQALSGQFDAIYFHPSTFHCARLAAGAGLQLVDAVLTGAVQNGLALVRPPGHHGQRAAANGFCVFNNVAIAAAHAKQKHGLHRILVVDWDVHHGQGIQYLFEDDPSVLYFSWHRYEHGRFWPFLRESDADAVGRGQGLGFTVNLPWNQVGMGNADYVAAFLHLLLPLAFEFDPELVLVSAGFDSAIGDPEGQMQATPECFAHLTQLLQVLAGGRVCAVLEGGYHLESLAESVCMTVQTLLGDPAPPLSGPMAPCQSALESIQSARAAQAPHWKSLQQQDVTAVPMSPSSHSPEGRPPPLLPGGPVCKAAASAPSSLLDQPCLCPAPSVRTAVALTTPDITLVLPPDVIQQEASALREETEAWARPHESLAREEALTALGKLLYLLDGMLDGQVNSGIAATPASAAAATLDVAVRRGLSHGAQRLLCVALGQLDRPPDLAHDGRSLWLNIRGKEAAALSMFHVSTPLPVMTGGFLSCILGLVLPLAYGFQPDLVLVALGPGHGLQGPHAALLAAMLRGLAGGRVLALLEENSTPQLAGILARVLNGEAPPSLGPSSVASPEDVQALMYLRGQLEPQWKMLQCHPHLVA

[6] = Efflux ratio of permeability from apical to basolateral side to basolateral to apical side of human Caco2 cells in presence of digoxin; type: ADME, cell-based; conditions: caco-2
How it was run: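 Caco-2 AB/BA flux ratio measured with digoxin coincubated with test and reference compounds. Means of at least three experiments.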

[7] = Efflux ratio of permeability from apical to basolateral side to basolateral to apical side of human Caco2 cells; type: ADME, cell-based; conditions: caco-2
How it was run: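 Caco-2 monolayers; the efflux ratio is flux in the apical-to-basolateral direction over flux in the basolateral-to-apical direction. Means of at least three experiments.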

Histone deacetylase 1 = Histone deacetylase 1 (Homo sapiens, UniProt Q13547); experiment: Inhibition of HDAC1 (unknown origin) using fluorogenic tetrapeptide RHKK(Ac) substrate by fluorescence assay
Histone deacetylase 3 = Histone deacetylase 3 (Homo sapiens, UniProt O15379); experiment: Inhibition of HDAC3 (unknown origin) using fluorogenic tetrapeptide RHKK(Ac) substrate by fluorescence assay
Sequence of Histone deacetylase 3 (O15379 whole entry): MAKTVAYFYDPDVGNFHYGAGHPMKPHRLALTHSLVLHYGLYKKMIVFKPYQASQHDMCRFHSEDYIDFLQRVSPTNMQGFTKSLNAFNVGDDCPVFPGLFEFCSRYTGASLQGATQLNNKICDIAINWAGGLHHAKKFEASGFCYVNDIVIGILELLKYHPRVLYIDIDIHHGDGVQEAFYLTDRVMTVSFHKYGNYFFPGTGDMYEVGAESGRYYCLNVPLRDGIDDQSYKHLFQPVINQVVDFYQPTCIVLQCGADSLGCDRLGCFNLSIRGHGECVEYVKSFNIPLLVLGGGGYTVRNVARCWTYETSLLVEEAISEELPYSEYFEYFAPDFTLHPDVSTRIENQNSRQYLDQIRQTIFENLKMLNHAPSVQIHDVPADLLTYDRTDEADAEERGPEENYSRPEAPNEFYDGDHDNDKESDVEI

Sequence of Histone deacetylase 1 (Q13547 whole entry): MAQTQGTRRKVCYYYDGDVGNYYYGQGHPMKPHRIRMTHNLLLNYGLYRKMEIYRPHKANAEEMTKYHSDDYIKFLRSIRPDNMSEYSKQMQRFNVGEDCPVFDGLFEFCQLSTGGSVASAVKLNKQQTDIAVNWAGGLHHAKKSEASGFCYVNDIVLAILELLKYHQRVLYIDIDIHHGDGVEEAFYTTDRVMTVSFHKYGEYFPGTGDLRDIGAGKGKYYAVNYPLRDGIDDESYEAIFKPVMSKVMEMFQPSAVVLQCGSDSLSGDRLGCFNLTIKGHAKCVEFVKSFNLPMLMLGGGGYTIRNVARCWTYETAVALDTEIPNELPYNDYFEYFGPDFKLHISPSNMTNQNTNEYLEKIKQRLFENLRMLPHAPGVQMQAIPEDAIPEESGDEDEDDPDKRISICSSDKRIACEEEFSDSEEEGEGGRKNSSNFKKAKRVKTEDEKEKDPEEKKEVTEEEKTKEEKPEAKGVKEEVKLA
Sequence of Histone deacetylase 2 (Q92769 whole entry): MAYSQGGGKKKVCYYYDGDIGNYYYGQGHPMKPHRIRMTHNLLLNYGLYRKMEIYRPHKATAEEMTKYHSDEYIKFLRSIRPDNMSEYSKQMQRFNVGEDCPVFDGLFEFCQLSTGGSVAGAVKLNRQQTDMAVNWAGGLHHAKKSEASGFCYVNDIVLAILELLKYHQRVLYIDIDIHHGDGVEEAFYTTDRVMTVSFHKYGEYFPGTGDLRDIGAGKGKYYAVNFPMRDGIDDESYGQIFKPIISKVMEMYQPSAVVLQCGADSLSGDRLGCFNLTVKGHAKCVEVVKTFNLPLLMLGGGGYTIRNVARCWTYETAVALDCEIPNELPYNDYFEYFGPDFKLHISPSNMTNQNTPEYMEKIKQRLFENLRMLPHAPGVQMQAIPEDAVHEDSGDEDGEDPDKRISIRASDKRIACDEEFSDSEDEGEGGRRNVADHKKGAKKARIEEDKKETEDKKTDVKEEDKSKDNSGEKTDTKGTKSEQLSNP

O=C1CC[C@@H](C(=O)N[C@H](CCCCCS)C(=O)Nc2ccccc2)N1
half-life at 5 µM [1]: 45 min | IC50 (Histone deacetylase 2): 78 nM | IC50 (Histone deacetylase 11): 14 nM | IC50 (Histone deacetylase 8): 281 nM | inhibition in vivo at 100 mg/kg [2]: 27% | Activity (Mus musculus): 3% | hepatocyte CLint at 5 µM [3]: 15.4 µL/min/1e6 cells | inhibition [4]: 45% | IC50 [5]: 11 nM | Ratio [6]: 3.6 | Ratio [7]: 5.2 | IC50 (Histone deacetylase 1): 13 nM | IC50 (Histone deacetylase 3): 5 nM

Source: ChEMBL document CHEMBL3352570, “ST7612AA1, a thioacetate-ω(γ-lactam carboxamide) derivative selected from a novel generation of oral HDAC inhibitors” (J Med Chem, 2014)
